The subject of data set [1] is Mus musculus. Briefly: fCmax in mouse at 100 mg/kg, ip. It counts as ADME, organism-based. The conditions noted are these: in vivo. The method in brief:
(§1)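 Mouse tolerability studies at multiple doses, oral or intraperitoneal. Minimum unbound plasma concentration associated with adverse effects (total Cmax converted to unbound) compared with IC50 for inhibition of MEK1 S298 phosphorylation in cells.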

Data set [2] in a line: Fraction unbound in mouse plasma at 100 mg/kg, ip. It counts as ADME, organism-based.
Data set [3] concerns the target Serine/threonine-protein kinase PAK 1 (Homo sapiens, UniProt Q13153). Briefly: Inhibition of human recombinant N-terminal 6-His-tagged PAK1 kinase domain (249 to 545 residues) expressed in Escherichia coli BL21(DE3) assessed as phosphorylation of coumarin labeled FRET peptide substrate at Ser/Thr19 preincubated for 10 mins followed by ATP addition measured after 60 mins by Z'-LYTE assay.

Data set [4] addresses Serine/threonine-protein kinase PAK 2 (Homo sapiens, UniProt Q13177). The experiment in a line: Inhibition of human recombinant PAK2 assessed as phosphorylation of coumarin labeled FRET peptide substrate at Ser/Thr19 preincubated for 10 mins followed by ATP addition measured after 60 mins by Z'-LYTE assay.
A short description of data set [5]: Cmax in mouse at 100 mg/kg, ip. It counts as ADME, organism-based. Further details: dose 100 mg/kg, route intraperitoneal. The conditions noted are these: in vivo.
The target in data set [6] is Serine/threonine-protein kinase PAK 1/PAK 2 (Homo sapiens, UniProt Q13177+Q13153). The experiment in a line: Inhibition of PAK1/2 in human EBC1 cells assessed as phosphorylation of MEK1 at serine 298 after 2 hrs by HTRF assay. It counts as cell-based. Background: TR-FRET usually uses a lanthanide donor and a delayed reading to cut background.
The species named for data set [7] is Rattus norvegicus. The experiment in a line: fCmax associated with acute adverse effect in rat. It counts as ADME, organism-based. The conditions noted are these: in vivo.
The subject of data set [8] is Mus musculus. The experiment in a line: Toxicity in mouse assessed as darkened blood at 60 to 80 mg/kg, po. It counts as organism-based. The conditions noted are these: in vivo.
Data set [9] relates to Mus musculus. Briefly: Toxicity in mouse assessed as hypoactivity at 60 to 80 mg/kg, po. It counts as organism-based. The conditions noted are these: in vivo.
Data set [10] is described as follows: Fraction unbound in mouse plasma at 60 to 80 mg/kg, po. It counts as ADME, organism-based.
Data set [11] in a line: Cmax associated with acute adverse effect in rat. It counts as ADME, organism-based. As to conditions: in vivo.
Data set [12] is filed under the species Rattus norvegicus. Briefly: Toxicity in rat assessed as slow blood flow. The conditions noted are these: in vivo. It counts as organism-based.
The test system of data set [13] is Mus musculus. The experiment in a line: Toxicity in mouse assessed as hunched posture at 60 to 80 mg/kg, po. As to conditions: in vivo. It counts as organism-based.
The species named for data set [14] is Rattus norvegicus. The experiment in a line: Toxicity in rat assessed as hypoactivity. It counts as organism-based. The conditions noted are these: in vivo.
In data set [15] the test system is Mus musculus. Briefly: Toxicity in mouse assessed as slow blood flow at 60 to 80 mg/kg, po. It counts as organism-based. The conditions noted are these: in vivo.
Data set [16] concerns Mus musculus. The experiment in a line: fCmax associated with acute adverse effect in mouse at 60 to 80 mg/kg, po. It counts as ADME, organism-based. As to conditions: in vivo. The method in brief: as §1
The species named for data set [17] is Rattus norvegicus. The experiment in a line: Toxicity in rat assessed as darkened blood. It counts as organism-based. The conditions noted are these: in vivo.
Data set [18] is described as follows: Cmax associated with acute adverse effect in mouse at 60 to 80 mg/kg, po. It counts as ADME, organism-based. As to conditions: in vivo. An outline of the steps:
(§2)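 Mouse tolerability studies tested multiple doses, given orally or intraperitoneally. Plasma drug concentrations were measured, including at a 15 min time point. The minimum concentration associated with adverse clinical signs or death was taken as the adverse Cmax and was converted to an unbound value.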

Data set [19] is filed under the species Rattus norvegicus. The experiment in a line: Toxicity in rat assessed as hunched posture. It counts as organism-based. As to conditions: in vivo.
Data set [20] can be described thus: Cmax associated with acute adverse effect in mouse at 100 to 200 mg/kg, ip. It counts as ADME, organism-based. As to conditions: in vivo. The method in brief:
as §2

A short description of data set [21]: Ratio of fCmax associated with acute adverse effect in mouse at 100 to 200 mg/kg, ip to IC50 for PAK1/2-mediated phosphorylation of MEK1 at serine 298 in human EBC1 cells.
Data set [22] relates to Mus musculus. Briefly: fCmax associated with acute adverse effect in mouse at 100 to 200 mg/kg, ip. It counts as ADME, organism-based. The conditions noted are these: in vivo. The method in brief:
as §1

A short description of data set [23]: Fraction unbound in mouse plasma at 100 to 200 mg/kg, ip. It counts as ADME, organism-based.
Data set [24] is described as follows: Fraction unbound in mouse plasma at 50 to 100 mg/kg, ip. It counts as ADME, organism-based.
Data set [25] is described as follows: Ratio of fCmax associated with acute adverse effect in mouse at 50 to 100 mg/kg, ip to IC50 for PAK1/2-mediated phosphorylation of MEK1 at serine 298 in human EBC1 cells. An outline of the steps: as §1
The test system of data set [26] is Mus musculus. Briefly: fCmax associated with acute adverse effect in mouse at 50 to 100 mg/kg, ip. It counts as ADME, organism-based. As to conditions: in vivo. An outline of the steps: as §1
A short description of data set [27]: Cmax associated with acute adverse effect in mouse at 50 to 100 mg/kg, ip. It counts as ADME, organism-based. The conditions noted are these: in vivo. An outline of the steps:
as §2

Data set [28] can be described thus: Cmax associated with acute adverse effect in mouse at 150 to 300 mg/kg, ip. The conditions noted are these: in vivo. It counts as ADME, organism-based. The method in brief: as §2
Data set [29] is described as follows: Fraction unbound in mouse plasma at 150 to 300 mg/kg, ip. It counts as ADME, organism-based.
The nature of data set [30]: Ratio of fCmax associated with acute adverse effect in mouse at 150 to 300 mg/kg, ip to IC50 for PAK1/2-mediated phosphorylation of MEK1 at serine 298 in human EBC1 cells. The method in brief: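 Mice were dosed at multiple levels, orally or intraperitoneally, and monitored for acute adverse signs. The minimum unbound plasma Cmax associated with adverse effects was converted from total drug concentration and compared with the cellular IC50 for phospho-MEK1 S298 inhibition.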

In data set [31] the test system is Mus musculus. The experiment in a line: fCmax associated with acute adverse effect in mouse at 150 to 300 mg/kg, ip. As to conditions: in vivo. It counts as ADME, organism-based. An outline of the steps:
as §1

Data set [32] can be described thus: Fraction unbound in mouse plasma at 25 to 50 mg/kg, po. It counts as ADME, organism-based.
In data set [33] the test system is Mus musculus. Briefly: fCmax associated with acute adverse effect in mouse at 25 to 50 mg/kg, po. It counts as ADME, organism-based. As to conditions: in vivo. The method in brief: as §1
A short description of data set [34]: Ratio of fCmax associated with acute adverse effect in mouse at 25 to 50 mg/kg, po to IC50 for PAK1/2-mediated phosphorylation of MEK1 at serine 298 in human EBC1 cells. An outline of the steps:
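Mouse tolerability studies at multiple doses, given p.o. or i.p. Total plasma concentrations were converted to unbound levels. The minimum unbound Cmax linked to adverse effects was set against the cellular IC50 for inhibition of MEK1 S298 phosphorylation.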

A short description of data set [35]: Cmax associated with acute adverse effect in mouse at 25 to 50 mg/kg, po. As to conditions: in vivo. It counts as ADME, organism-based. The method in brief:
as §2

Data set [36] can be described thus: Ratio of fCmax associated with acute adverse effect in mouse at 100 mg/kg, ip to IC50 for PAK1/2-mediated phosphorylation of MEK1 at serine 298 in human EBC1 cells.
The nature of data set [37]: Cmax associated with acute adverse effect in mouse at 100 mg/kg, ip. It counts as ADME, organism-based. More on the design: dose 100 mg/kg, route intraperitoneal. The conditions noted are these: in vivo. An outline of the steps:
as §2

Data set [38] has as its system Mus musculus. Briefly: fCmax associated with acute adverse effect in mouse at 100 mg/kg, ip. It counts as ADME, organism-based. As to conditions: in vivo. An outline of the steps: as §1
Data set [39] deals with Mus musculus. Briefly: Toxicity in mouse at 100 mg/kg, ip. It counts as organism-based. The conditions noted are these: in vivo.
A short description of data set [40]: Fraction unbound in mouse plasma at 25 mg/kg, ip. It counts as ADME, organism-based.
Data set [41] can be described thus: Ratio of fCmax associated with acute adverse effect in mouse at 25 mg/kg, ip to IC50 for PAK1/2-mediated phosphorylation of MEK1 at serine 298 in human EBC1 cells.
Data set [42] can be described thus: Cmax associated with acute adverse effect in mouse at 50 mg/kg, ip. The conditions noted are these: in vivo. Further details: dose 50 mg/kg, route intraperitoneal. It counts as ADME, organism-based. The method in brief: as §2
For data set [43], the system named is Mus musculus. Briefly: fCmax associated with acute adverse effect in mouse at 25 mg/kg, ip. It counts as ADME, organism-based. As to conditions: in vivo. The method in brief:
as §1

A word on the fraction unbound: it is the share of the substance not bound to proteins or other matrix. Low values mean little free substance, high ones much free substance. As usually defined, the Ki is the dissociation constant of the complex between target and ligand, obtained from inhibition or displacement. In general, IC50 refers to the point on the concentration scale where inhibition reaches its midpoint.

Chain of Serine/threonine-protein kinase PAK 1 (Q13153 whole entry, the tested form may be a part): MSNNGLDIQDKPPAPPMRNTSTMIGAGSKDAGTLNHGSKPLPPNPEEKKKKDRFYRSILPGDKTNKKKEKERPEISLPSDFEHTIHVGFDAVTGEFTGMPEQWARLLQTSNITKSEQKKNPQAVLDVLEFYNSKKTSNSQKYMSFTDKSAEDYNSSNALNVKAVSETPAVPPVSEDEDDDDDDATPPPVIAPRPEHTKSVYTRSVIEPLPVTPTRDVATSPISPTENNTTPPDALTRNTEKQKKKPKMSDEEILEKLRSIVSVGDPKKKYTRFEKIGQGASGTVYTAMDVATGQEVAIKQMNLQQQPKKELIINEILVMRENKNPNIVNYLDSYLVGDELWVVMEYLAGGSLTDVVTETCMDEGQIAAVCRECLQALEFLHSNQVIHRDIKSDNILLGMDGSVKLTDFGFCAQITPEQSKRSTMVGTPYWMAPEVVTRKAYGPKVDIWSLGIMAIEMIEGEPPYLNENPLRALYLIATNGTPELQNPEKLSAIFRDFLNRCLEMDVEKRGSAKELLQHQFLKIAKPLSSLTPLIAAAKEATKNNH
Chain of Serine/threonine-protein kinase PAK 2 (Q13177 whole entry): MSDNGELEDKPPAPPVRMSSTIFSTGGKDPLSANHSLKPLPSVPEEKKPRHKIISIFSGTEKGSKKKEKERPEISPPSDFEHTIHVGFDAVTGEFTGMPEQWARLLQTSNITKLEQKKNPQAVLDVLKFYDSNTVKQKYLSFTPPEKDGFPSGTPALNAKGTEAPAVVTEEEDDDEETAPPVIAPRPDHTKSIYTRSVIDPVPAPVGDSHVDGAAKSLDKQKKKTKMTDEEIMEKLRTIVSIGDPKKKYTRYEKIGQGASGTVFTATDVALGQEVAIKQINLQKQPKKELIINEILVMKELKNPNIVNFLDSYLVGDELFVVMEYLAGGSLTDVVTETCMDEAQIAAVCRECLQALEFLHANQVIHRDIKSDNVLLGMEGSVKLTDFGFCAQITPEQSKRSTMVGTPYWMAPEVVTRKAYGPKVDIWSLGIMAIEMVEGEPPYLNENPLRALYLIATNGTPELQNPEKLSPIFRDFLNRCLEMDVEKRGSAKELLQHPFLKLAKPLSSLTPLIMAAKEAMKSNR

With `CNc1ncc2cc(-c3ccc(-n4ccc(C)cc4=O)cc3Cl)c(=O)n(C[C@H]3CNCCO3)c2n1`, in [1], the fCmax is 5.7 µM. The fraction unbound in [2] was determined as 0.143. In addition, the Ki came to 943 nM in data set [3] and 2300 nM in data set [4]. In data set [5], this compound had a Cmax of 40 µM. The IC50 in data set [6] is greater than 30 µM.

Consider `CCn1c(=O)c(-c2ccc(-c3cncc(C)n3)cc2Cl)cc2cnc(NCCC3CCN(C)CC3)nc21`, for which the values for the fCmax in data set [7] and in data set [16] were 0.076 µM and 0.27 µM, respectively. Besides, the Activity result in [8], in data set [9], in data set [12], in [13], in data set [14] and in data set [15] was “Toxic” throughout. In addition, the Activity entry in data set [17] and in data set [19] was “Toxic” throughout. The same compound yielded an unbound share (fraction unbound) in [10] of 0.017. Besides, the Cmax stood at 4 µM in [11] and 16 µM in data set [18].

`Cc1cncc(-c2ccc(-c3cc4cncnc4n(C[C@H]4CC[C@H](N)CC4)c3=O)c(Cl)c2)n1`: the Ki in data set [3] was determined as 372 nM; in [4], 940 nM. In data set [20], the Cmax is 59 µM. Besides, the IC50 in [6] amounted to 6 µM. Besides, the Ratio in [21] worked out at 1. This compound showed a fCmax in data set [22] of 6.1 µM. This compound also displayed a fraction unbound in [23] of 0.104.

Regarding `Cc1nccn(-c2ccc(-c3cc4cnc(NC5COC5)nc4n(CC4CCNCC4(F)F)c3=O)c(Cl)c2)c1=O` (single isomer, unassigned), the fraction unbound in [24] was found to be 0.076. For the same compound, the Ratio in data set [25] came to 1. The values for the inhibition constant (Ki) in [3] and in data set [4] were 5.2 nM and 4.6 nM, respectively. In addition, the fCmax in data set [26] is 0.89 µM. In addition, the concentration for half-maximal inhibition (IC50) in data set [6] was 0.28 µM. Further, in data set [27], the Cmax was found to be 12 µM.

With `CNc1ncc2cc(-c3ccc(-n4cccc(C)c4=O)cc3C3CC3)c(=O)n(C[C@@H]3CNCCO3)c2n1`, the Cmax in data set [28] worked out at 63 µM. Also, the fraction unbound in [29] amounted to 0.025. For the same compound, in [30], the Ratio stood at 1. Further, the Ki in data set [3] amounted to 950 nM; in data set [4] it was 3670 nM. For the same compound, in data set [6], the IC50 was 15 µM. In data set [31], this compound displayed a fCmax of 1.6 µM.

In [32], `CNc1ncc2cc(-c3ccc(-n4cncc(C)c4=O)cc3Cl)c(=O)n(CCOC)c2n1` showed a free fraction (fraction unbound) of 0.059. Further, the fCmax in data set [33] was 0.85 µM. The Ratio in data set [34] is on record as 1. Moreover, the values for the Ki in data set [3] and in data set [4] were 22 nM and 39 nM, respectively. In [35], this compound gave a Cmax of 14 µM. For the same compound, the half-inhibitory concentration (IC50) in data set [6] is 0.8 µM.

On to `CCc1cccn(-c2ccc(-c3cc4cnc(NC)nc4n(C[C@H]4CNCCO4)c3=O)c(Cl)c2)c1=O`, for which, in [36], the Ratio is 1. The Cmax in [37] came out at 28 µM. Further, the fCmax in [38] came to 0.76 µM. The compound further showed a free fraction (fraction unbound) in data set [2] of 0.027. The Ki in data set [3] is 11 nM; in data set [4] it was 9.5 nM. Also, the Activity result in data set [39] is “Toxic”. Besides, in data set [6], the IC50 worked out at 0.24 µM.

In data set [40], `N[C@H]1CC[C@H](CNc2nccc(Nc3cc(C(F)(F)F)ccn3)n2)CC1` had a fraction unbound of 0.063. The Ratio in data set [41] is 1. The compound also returned a Cmax in data set [42] of 26 µM. Besides, the fCmax in [43] worked out at 1.6 µM.
